In data set [1] the target is T1, Sphingosine-1-phosphate transporter SPNS2 (Mus musculus) (UniProt Q91VM4).
T1 sequence (whole entry): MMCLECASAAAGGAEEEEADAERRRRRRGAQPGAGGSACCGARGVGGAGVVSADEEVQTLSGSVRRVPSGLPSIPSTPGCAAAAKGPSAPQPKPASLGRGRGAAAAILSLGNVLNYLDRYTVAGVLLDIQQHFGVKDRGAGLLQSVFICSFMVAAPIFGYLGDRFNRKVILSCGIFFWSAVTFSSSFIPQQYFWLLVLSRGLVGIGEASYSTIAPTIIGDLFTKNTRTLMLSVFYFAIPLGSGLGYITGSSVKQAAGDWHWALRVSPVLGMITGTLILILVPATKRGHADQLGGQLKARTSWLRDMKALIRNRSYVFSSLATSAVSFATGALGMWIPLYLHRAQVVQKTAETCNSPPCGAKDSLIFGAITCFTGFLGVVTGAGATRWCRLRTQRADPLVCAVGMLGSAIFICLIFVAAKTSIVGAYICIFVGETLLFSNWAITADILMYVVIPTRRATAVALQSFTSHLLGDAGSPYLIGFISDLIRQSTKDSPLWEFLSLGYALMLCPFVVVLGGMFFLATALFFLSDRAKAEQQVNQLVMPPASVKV
The experiment in a line: Inhibition of mouse Spns2 expressed in G418-resistant human HeLa cells assessed as decrease in S1P level at 1 uM incubated for 16 to 18 hrs by LC-MS/MS analysis relative to control. The data set is classed as cell-based. The settings on record: time 16-18 hrs. In outline: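 HeLa cells stably transfected with mouse Spns2 (pcDNA3.1; G418-resistant pools). S1P catabolism blocked with 4-deoxypyridoxine 1 mM, NaF 2 mM and Na3VO4 0.2 mM. Near-confluent cells incubated 16–18 h at 37 °C with 1 μM inhibitor in serum-free medium containing 0.2% fatty-acid-free BSA. Medium S1P measured by LC-MS/MS; reported as % decrease versus no-inhibitor control, in duplicate.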

Data set [2] can be described thus: Drug concentration in C57BL/6J mouse plasma at 10 mg/kg, po measured after 8 hrs LC-MS/MS analysis. The data set is classed as ADME, organism-based. In outline:
(§1)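 Three female C57BL/6j mice, 8–10 weeks old, given a single 10 mg/kg oral dose. Vehicle: 36.1% PEG400/9.1% ethanol/4.6% solutol/50% H2O. Blood sampled over time after dosing; plasma compound levels quantified by LC-MS/MS.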

The target in data set [3] is T1, Sphingosine-1-phosphate transporter SPNS2 (Mus musculus). The experiment in a line: Inhibition of mouse Spns2 expressed in G418-resistant human HeLa cells assessed as decrease in S1P level incubated for 16 to 18 hrs by LC-MS/MS analysis. To be noted: dose upper 10.0 µM, time 16-18 hrs. The data set is classed as cell-based. An outline of the steps:
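HeLa pools stably expressing mouse Spns2 (G418-selected), with S1P breakdown blocked by 4-deoxypyridoxine 1 mM, NaF 2 mM and Na3VO4 0.2 mM. Cells exposed for 16–18 h at 37 °C to 1 nM–10 μM inhibitor in serum-free 0.2% fatty-acid-free BSA medium. Released S1P quantified by LC-MS/MS; IC50 from dose–response […].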

Data set [4] can be described thus: Drug uptake in C57BL/6J mouse plasma at 10 mg/kg, po measured after 4 hrs by LC-MS/MS analysis. In kind it is ADME, organism-based. The settings on record: in vivo. In outline: as §1
Data set [5] concerns Mus musculus. The data set is described as follows: Effect on plasma S1P level in C57BL/6J mouse at 10 to 100 mg/kg, po measured after 4 hrs by LC-MS/MS analysis. To be noted: dose 10-100 mg/kg. The data set is classed as functional, organism-based. An outline of the steps:
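Five female C57BL/6j mice, 8–10 weeks old, dosed by oral gavage at 10, 30 or 100 mg/kg in 36.1% PEG400/9.1% ethanol/4.6% solutol/50% H2O, or vehicle alone. Plasma S1P measured by LC-MS/MS 4 h post dose and expressed relative to vehicle.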

Data set [6] concerns Mus musculus. The data set is described as follows: In vivo inhibition of Spns2 in C57BL/6J mouse assessed as decrease in lymphocytes count administered orally measured after 4 hrs by LC-MS/MS analysis. To be noted: dose 10-100 mg/kg, route po. In kind it is functional, organism-based. An outline of the steps: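 Oral gavage at 10, 30 or 100 mg/kg, or vehicle (36.1% PEG400/9.1% ethanol/4.6% solutol/50% H2O), to five female C57BL/6j mice aged 8–10 weeks. Blood drawn 4 h post dose; lymphocytes counted in 20 μL blood on a haematology analyzer and compared with vehicle.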

Data set [7] concerns Mus musculus. The data set is described as follows: Effect on plasma S1P level in C57BL/6J mouse at 3 to 30 mg/kg, ip measured after 6 hrs by LC-MS/MS analysis. To be noted: dose 3-30 mg/kg.

These results are taken from ChEMBL document CHEMBL5500421 (J Med Chem, 2024).

Each structure is given as a SMILES string. The source made the active and inactive calls. The rule behind the calls is not given here.

As a reminder, the inhibition is the share of the control response that was lost under treatment.

Take `CCCCCCCCCCc1ccc(NC(=O)N2CCN[C@H](C)C2)cc1`: the inhibition in data set [1] is 80%.

On to `CCCCCCCCCCc1ccc(NC(=O)N2CCN(C)CC2)cc1`, for which the inhibition in data set [1] came out at 3%.

For the molecule `CCCCCCCCCCc1ccc(NC(=O)N2CCNCC2)cc1.Cl`, in data set [2], the concentration at 8 h was over 500 nM. Also, the results for the inhibition entry (in data set [3]; with Mus musculus [6]; in data set [1]) were “Dose-Dependent Effect”, “Dose-Dependent Effect” and 91%, respectively. The Drug uptake entry in data set [4] is reported as “Active”. The outcome in the data set on Mus musculus [5] and in the data set with Mus musculus [7] was inactive.
